Arr AP2 block: inhibitors of human beta-arrestin and AP2 interaction; FITC-arrestin peptide / GST-AP2 beads, flow cytometry; AP2 beta2 appendage carries R879A mutation; inhibition, % at 10 µM; 340,000 compounds, 0.31% hits;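 active means inhibition above a set limit, near 3 SD of compounds lacking own fluorescence, cut at about 54% in these data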;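 further: plate controls were DMSO wells for no effect and 5 µM unlabelled arrestin peptide for full effect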
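Measured by: flow cytometry, FL1 (488/535 nm); Material: AP2 appendage R879A on GSH beads; Evaluation: percent response; Timing: pre-incubation 12 min, peptide binding 1 h, room temperature; Also added: 50 nM FITC-arrestin peptide; Medium: PBS with 0.05% Tween 20 and 0.1% BSA.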
ADAM17 inh: inhibitors of human ADAM17; recombinant ADAM17, EDANS/DABCYL FRET peptide cleavage; inhibition, % at 6.95 µM; 370,000 compounds, 0.83% hits; P78536; AID 720648;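 active means inhibition above the mean of compounds lying between control limits plus 3 SD, set per campaign, cut at about 8.5% in these data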;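 further: 0% = DMSO-only wells as the low control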
Target sequence (P78536 215-824 limits assumed): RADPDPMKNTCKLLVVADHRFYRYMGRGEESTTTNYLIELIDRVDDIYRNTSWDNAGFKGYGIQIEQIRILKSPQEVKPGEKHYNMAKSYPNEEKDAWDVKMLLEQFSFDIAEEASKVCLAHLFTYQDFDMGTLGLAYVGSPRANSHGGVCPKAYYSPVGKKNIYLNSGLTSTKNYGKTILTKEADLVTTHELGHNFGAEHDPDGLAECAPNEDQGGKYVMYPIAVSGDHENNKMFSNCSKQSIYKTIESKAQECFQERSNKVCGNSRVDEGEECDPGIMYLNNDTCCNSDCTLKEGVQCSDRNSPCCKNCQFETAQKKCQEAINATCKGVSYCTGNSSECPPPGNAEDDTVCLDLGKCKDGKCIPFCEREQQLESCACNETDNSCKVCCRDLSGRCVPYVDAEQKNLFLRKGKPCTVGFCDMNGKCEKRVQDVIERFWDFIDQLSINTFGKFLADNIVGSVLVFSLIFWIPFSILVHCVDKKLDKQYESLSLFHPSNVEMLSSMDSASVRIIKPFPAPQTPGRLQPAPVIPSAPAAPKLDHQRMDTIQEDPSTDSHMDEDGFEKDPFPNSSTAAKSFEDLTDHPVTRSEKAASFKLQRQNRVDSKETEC
ADAM10 inh: ADAM10 inhibition, QFRET primary screen; recombinant ADAM10, EDANS/DABCYL FRET peptide cleavage, 3 h; inhibition, % at 7 µM; 370,000 compounds, 0.62% hits;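 active means inhibition above a per-campaign cutoff equal to the mean of compounds falling between control-based bounds plus 3 SD, cut at about 20% in these data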;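 further: 0% = DMSO wells while the 100% control is not disclosed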
FAS-TE inh: inhibitors of human fatty acid synthase thioesterase domain. recombinant FAS-TE, OMFH fluorogenic substrate, fluorescence endpoint. P49327. inhibition, % at 15 µM. 360,000 compounds, 0.67% hits;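 active means compounds whose normalised, plate-corrected inhibition of enzyme fluorescence in the single-dose primary screen is 50% or more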;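 further: 0% = DMSO with enzyme and 100% = substrate without enzyme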
CendR NRP1 mod: NRP-1/CendR interaction modulation; O14786; FAM-RPARPAR peptide binding to NRP-1, fluorescence polarization; inhibition, % at 25 µM; 360,000 compounds, 0.85% hits;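 active means inhibition or corrected inhibition above about 18%, plus a signal ratio from 0.5 to 1.5, limit read from the data, passing the limit was not always enough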
CaV13 FRET inh: Primary screen for inhibitors of IQ motif and Ca2+-dependent inactivation inhibitor domain binding in CACNA1D, Förster resonance energy transfer in living cells, …; HEK cells, CFP/YFP FRET ICDI-IQ, plate reader, 10 min; percent FRET-ratio fall versus neutral wells; inhibition, % at 12.3 µM; 340,000 compounds, 0.098% hits; AID 743397;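 active means mean replicate inhibition of at least 30% and at least 1% of replicates passing that level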;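 further: 0% = median of the neutral control wells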
Arr-AP2 CP1: inhibitors of human beta-arrestin and AP2 interaction; shares compounds with Arr AP2 block; GST-AP2 beads, FITC arrestin peptide binding, flow cytometry; GST-fused beta2-adaptin appendage, R879A mutant; inhibition, % at 10 µM; 1,300 compounds, 2% hits; AID 504908;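 active means inhibition above a set limit, roughly 3 SD of non-fluorescent compound noise, cut at about 38% in these data; inactive means inhibition at or below that limit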;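 further: loss of bead fluorescence from 50 nM FITC arrestin peptide bound to appendage; 0% = negative control wells and 100% = excess unlabelled arrestin peptide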
GST GSH counter: disrupts GST binding to glutathione beads, arrestin-AP2 artifact. shares compounds with Arr AP2 block. GST-fluorescein binding to GSH beads, fluorescence, counter-screen. inhibition, % at 10 µM. 1,300 compounds, 2% hits. AID 588338;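 active means inhibition above 50%, about 3 SD of the inhibition seen with non-fluorescent compounds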;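 further: fluorescein maleimide labelled GST captured on 4 micron glutathione beads; higher means more loss of bead fluorescence from quenching or blocked binding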
The depositor's hits bear a star; i = inactive; . = no result given. A selection: hits, their analogues and other compounds. The true share with any hit is near 2.9%.

SMILES	Arr AP2 block	ADAM17 inh	ADAM10 inh	FAS-TE inh	CendR NRP1 mod	CaV13 FRET inh	Arr-AP2 CP1	GST GSH counter
Cc1ccccc1/C=N/Nc1ccc(Cl)nn1	60.2*	-2.5	-3.2	-6.0	9.2	-7.0	-13.9	-3.5
CCOc1ccc(Cl)cc1-c1cc(C(=O)Nc2ccc(Br)cc2)[nH]n1	.	-0.4	-1.9	17.7	14.0	-9.9	.	.
Cc1cnc(C(=O)OCC(=O)c2ccc(C3CCCCC3)cc2)cn1	57.0*	-3.6	-10.1	7.2	1.5	-2.2	2.4	-3.1
COc1cccc2c(=O)c3c(cnn3C)n(C)c12	25.6	i	i	-5.7	5.6	35.3*	.	.
N#Cc1nc(-c2ccco2)oc1NCc1ccc(F)cc1	71.8*	-66.6	-210.0	-0.1	23.3*	.	-7.8	-2.8
Cc1ccc(C(C)(C)NC(=O)C2CCC(=O)N(Cc3ccccc3F)C2)cc1 (stereo not given)	-3.9	-6.0	-8.2	-4.5	19.4	-5.8	-5.1	3.2
Cc1cc(-c2n[nH]c(=S)n2N=Cc2cccc(Oc3ccccc3)c2)n[nH]1	.	-1.4	-3.2	.	.	.	.	.
CCCCNC(=O)c1ccc(Cc2cn(C)c3ccccc23)nc1	.	-9.1	-38.5	1.0	-1.1	-7.0	.	.
CCN(CC)CCNC(=O)c1cc2cc3ccc(OC)cc3nc2o1	30.1	i	i	-5.6	8.3	-20.8	.	.
Cc1cc(NC(=O)c2cnn3c(C(F)F)cc(-c4ccccc4)nc23)no1	0.7	-3.4	-13.3	24.7	-6.8	-3.8	2.5	1.9
O=C(c1cnn2c(C(F)F)cc(-c3ccccc3)nc12)N1CCCc2ccccc21	-7.9	.	.	27.3	8.9	-6.5	5.4	3.0
O=C(C[C@@H]1CC[C@@H]2[C@H](COC[C@H](O)CN2CCC(F)(F)F)O1)NCc1ccc2c(c1)OCO2	.	-0.1	-3.0	.	10.8	-3.5	.	.
CCN1/C(=C/c2ccc3cc(C)ccc3[n+]2CC)Sc2ccc3sccc3c21	75.1*	.	.	-20.8	-150.2	.	42.5*	139.7*
CCOC(=O)C1=C(COC(=O)COc2ccc(C(=O)CC)cc2)NC(=O)NC1C (stereo not given)	14.6	1.3	7.4	-4.3	-2.9	-1.2	-14.3	-0.9
COc1ccccc1Nc1nc2ccc(C)cc2cc1C#N	3.2	-3.2	-13.3	13.1	29.2*	-11.5	.	.
COC(=O)C1=C(C)N(Cc2ccc(C(F)(F)F)cc2)C(=NCc2cccc(C(F)(F)F)c2)NC1c1ccccc1C(F)(F)F (stereo not given)	.	0.1	-1.0	.	.	-2.9	.	.
CC1(C)NC(=O)N(CC(=O)Nc2ccc(-n3cnnn3)cc2)C1=O	33.1	-1.7	1.4	-9.5	2.3	-10.8	.	.
COc1ccccc1C(=O)NCCC(=O)N1CCN(C(C)=O)CC1	61.0*	-1.4	-3.8	-3.0	4.0	-0.9	8.9	-2.4
O=C(Nc1nnc(C2=COCCO2)o1)c1cccc(Br)c1	57.1*	-1.7	0.7	-5.7	4.5	-4.9	-2.9	-4.1
Cn1cc(S(=O)(=O)N2CCOCC2)cc1C(=O)O	-7.2	-4.2	-9.9	-7.2	31.0*	-10.3	.	.
COc1cc([N+](=O)[O-])cc(/C=N/NC(=O)C(O)(c2ccccc2)c2ccccc2)c1O	-13.5	2.1	16.7	22.3	-14.0	-9.0	.	.
NC(=O)c1cnn2c(-c3cccc(C(F)(F)F)c3)ccnc12	67.6*	-22.6	-78.8	-3.1	4.1	-2.3	-11.5	-4.1
NS(=O)(=O)c1ccc(N/N=C/c2ccc(O)c(O)c2O)c([N+](=O)[O-])c1	77.8*	0.8	8.7	5.3	21.0	-7.0	40.7*	14.4
CN1C(=O)[C@H]2[C@@H](c3ccc(C(F)(F)F)cc3)N[C@]3(CCCN(Cc4ccco4)C3=O)[C@H]2C1=O	.	1.6	-0.6	-5.1	4.5	-6.7	.	.
CCN(CC)C(=O)CC[C@H]1CC[C@]2(CCCN(Cc3ccccc3)C2)O1	.	-0.4	2.2	.	.	.	.	.
SMILES	Arr AP2 block	ADAM17 inh	ADAM10 inh	FAS-TE inh	CendR NRP1 mod	CaV13 FRET inh	Arr-AP2 CP1	GST GSH counter
Cc1ccc(C(=O)NC2CCCCN(Cc3cccc(F)c3)C2=O)cc1 (stereo not given)	.	1.2	10.5	.	.	.	.	.
Cc1ccc(-c2nc(C)sc2CC(=O)OCC(=O)Nc2cccc([N+](=O)[O-])c2)cc1	-10.4	3.3	8.7	13.8	1.8	-4.5	.	.
CCOc1ccc(CN2CCN(Cc3cc4ccccc4o3)CC2CCO)cc1 (stereo not given)	65.5*	0.6	-2.1	-1.9	6.1	-20.0	5.4	2.5
CC(C)C[C@H](NC(=O)c1nc[nH]c1C(=O)N[C@@H](CCCCNC(=O)OC(C)(C)C)C(=O)OC(C)(C)C)C(=O)OC(C)(C)C	12.2	0.2	12.4	9.2	16.2	-4.8	.	.
O=C(C1CCCCC1)n1ccc2ccc(-c3ccc4ccn(Cc5ccccc5)c4c3)cc21	.	-10.0	-36.6	.	.	.	.	.
Cn1c(N2CCOCC2)nc2c1c(=O)n(Cc1ccc(Cl)c(Cl)c1)c(=O)n2C	-3.2	-5.7	4.5	7.6	3.0	-4.8	.	.
CC(C)(C)c1ccc(C(=O)NCC(=O)NNC(=O)c2ccccc2O)cc1	77.2*	-18.8	-88.3	4.3	5.6	-12.2	-9.2	3.9
CSc1nc(N)c2c(n1)N(C)C=NS2(=O)=O	-15.0	-4.1	-4.2	-8.2	13.8	-2.8	.	.
O=C(CSc1cccc[n+]1[O-])Nc1cc(S(=O)(=O)N2CCOCC2)ccc1N1CCOCC1	-7.3	-2.4	-5.5	-7.6	28.3*	-4.9	.	.
C[C@H]1CN([C@@H](C)CO)C(=O)CCCn2nncc2CO[C@@H]1CN(C)Cc1ccc2cccnc2c1	.	-3.4	-1.1	.	.	-5.5	.	.
Cc1cc(-c2n[nH]c(=S)n2N=Cc2cccc(OCc3ccccc3)c2)n[nH]1	.	0.5	0.7	.	.	.	.	.
C=C(C)Cn1c(SCC(=O)O)nnc1-c1ccc(C(C)(C)C)cc1	10.7	-1.4	3.3	-2.9	2.4	.	.	.
CCOC(=O)C1=C(COC(=O)COc2ccc(C(C)=O)cc2)NC(=O)NC1C (stereo not given)	-1.9	-3.1	-6.4	-5.6	16.3	-4.6	5.2	0.6
COc1ccccc1N1CCN(C(=O)COc2cccc(C)c2C)CC1	61.4*	-3.2	4.7	6.0	-7.7	5.8	-9.6	-1.5
O=C(NCCc1ccc(S(=O)(=O)N2CCCC2)cc1)c1cccs1	87.4*	4.0	5.8	-2.2	-14.4	-4.7	1.0	0.9

Screening results: PubChem BioAssay, several laboratories
